# Source: PubChem BioAssay
# The list is not random: actives were taken first. Their share in the collection is about 3.9%.
# TAAR1 agonist – agonists of human TAAR1. hit rate 0.99% among 360,000. activation, % at 3 µM. Q96RJ0. CHO RD-HGA16 TAAR1, Fluo-8 calcium fluorescence; vehicle wells 0%, saturating PEA agonist 100%. AID 624467;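 active = activation above the mean activation of all test compounds in the run plus 3 SD, cut at about 38% in these data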
#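 System: CHO RD-HGA16 cells carrying human TAAR1 plus Gα16; Incubation: 17-24 h seeding, 75 min 37 °C dye, 30 min RT; Measured by: Fluo-8 fluorescence, 5 s baseline then 140 s kinetic read; Control set: DMSO and PEA EC100; Replication: single well for each compound.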
# TAAR1 antagonist – human TAAR1 antagonism; Q96RJ0; CHO RD-HGA16 TAAR1, Fluo-8 calcium fluorescence, antagonist; inhibition, % at 3 µM; hit rate 1.5% among 360,000; AID 624466;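 active = inhibition above a per-plate cutoff, the mean inhibition of test compounds on that plate plus 3 SD, cut at about 49% in these data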;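 also: 0% = DMSO plus EC80 beta-PEA response and 100% = DMSO alone without agonist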
#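 Test system: hTAAR1-expressing CHO RD-HGA16 cells, Gα16-coupled; Probe or stimulus: EC80 β-phenethylamine stimulus; Compound dosing: single nominal final test compound concentration of 3 µM; Timing: 140 s kinetic read after compound, 140 s after agonist; Signal: Fluo-8 calcium-sensitive fluorescence; Measure: % inhibition of agonist calcium response; Controls: DMSO and EC80 PEA controls.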
# OX1R antag-1 – human HCRTR1 antagonism; O43613; CHO/OX1R cells, Fluo-8 calcium fluorescence, orexin A; inhibition, % at 5 µM; hit rate 0.43% among 330,000;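 active = inhibition above its plate's threshold, mean inhibition of all tested compounds on the plate plus 3 SD, cut at about 37% in these data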;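 also: 0% = orexin A challenge wells and 100% = SB-334867-A antagonist wells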
# Target sequence (O43613 whole entry, looked up): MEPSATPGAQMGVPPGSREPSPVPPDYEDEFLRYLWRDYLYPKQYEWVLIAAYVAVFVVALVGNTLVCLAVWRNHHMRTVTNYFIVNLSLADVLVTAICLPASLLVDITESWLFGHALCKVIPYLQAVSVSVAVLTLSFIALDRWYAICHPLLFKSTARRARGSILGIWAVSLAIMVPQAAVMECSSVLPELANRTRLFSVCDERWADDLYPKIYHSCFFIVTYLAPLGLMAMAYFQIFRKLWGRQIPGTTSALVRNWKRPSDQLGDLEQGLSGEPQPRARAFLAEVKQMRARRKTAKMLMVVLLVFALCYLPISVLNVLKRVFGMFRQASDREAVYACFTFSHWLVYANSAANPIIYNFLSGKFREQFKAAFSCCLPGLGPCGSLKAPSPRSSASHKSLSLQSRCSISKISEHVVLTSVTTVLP
# CHO parental Ca – signal in parental CHO cells, OX1R antagonist counter-screen; parental CHO-K1, ATP-induced calcium, Fluo-8 fluorescence; inhibition, % at 5.6 µM; hit rate 0.63% among 330,000;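 active = inhibition above that plate's mean sample inhibition plus 3 SD, cut at about 26% in these data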;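 also: 0% = ATP-challenged DMSO wells and 100% = DMSO wells without ATP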
#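 Assay system: untransfected parental CHO cell line. Also added: ATP agonist challenge. Dosing: one dose, 5.6 µM nominal. Measured by: Fluo-8 fluorescence. Read-out: % inhibition. Benchmarks: ATP wells versus no-ATP DMSO wells. Repeats: no replicates.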
# OX1R antag-2 – blocks the human orexin 1 receptor | O43613 | OX1R-expressing cells, FRET antagonist read-out | inhibition, % at 6.6 µM | hit rate 1.8% among 330,000 | AID 485270; in the data active = inhibition mostly above about 38%, no sharp cut-off; inactive = mostly below about 40%;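 also: 0% = agonist challenge alone and 100% = reference antagonist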
# TAAR1 ag conf – human TAAR1 agonism, confirmed; shares compounds with TAAR1 agonist; CHO RD-HGA16 TAAR1, Fluo-8 calcium fluorescence; scaled: DMSO 0%, maximal phenethylamine 100%; activation, % at 3 µM; hit rate 82% among 2,400; AID 651783;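 active = activation above a cutoff set at the run's mean compound activation plus 3 SD, cut at about 39% in these data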
# Ga16 ag counter – counter-screen for TAAR1 agonists: nonselective agonists in parental cells. shares compounds with TAAR1 agonist. AID 651787. CHO-Ga16 parental, Fluo-8 calcium fluorescence; normalized to maximal ATP response, DMSO zero. activation, % at 3 µM. hit rate 50% among 2,400;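 active = activation above the run cutoff, the mean activation over all tested wells plus 3 SD, cut at about 12% in these data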;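 also: 0% = DMSO wells and 100% = maximal ATP response on the peak over basal ratio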
# TAAR1 desens – human TAAR1 agonist that also desensitizes the receptor; shares compounds with TAAR1 agonist; CHO RD-HGA16 hTAAR1, Fluo-8 calcium, beta-PEA response inhibition; inhibition, % at 3 µM; hit rate 46% among 2,400; AID 651951;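 active = inhibition above the run cutoff, the mean inhibition of all test compounds plus 3 SD, cut at about 49% in these data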;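 also: beta-PEA stimulus applied at its EC80; loss of beta-PEA calcium signal after compound pretreatment read as receptor desensitization; 0% = DMSO with beta-PEA at EC80 and 100% = DMSO alone without agonist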
# Ga16 nonsel ant – nonselective Ga16 antagonism, counter-screen | CHO-Ga16 ATP-induced calcium, Fluo-8 fluorescence | hit rate 39% among 2,400 | shares compounds with TAAR1 agonist | inhibition, % at 3 µM | AID 651952;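 active = inhibition above the plate's mean compound inhibition plus 3 SD, computed per plate, cut at about 22% in these data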;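 also: 0% = EC80 ATP with DMSO and 100% = DMSO wells without ATP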
# Numbers without * were called inactive; nt = no result shown.
SMILES,TAAR1 agonist,TAAR1 antagonist,OX1R antag-1,CHO parental Ca,OX1R antag-2,TAAR1 ag conf,Ga16 ag counter,TAAR1 desens,Ga16 nonsel ant
N#C/C(=C\c1ccc(N2CCCCC2)o1)C(=O)Nc1cccc(Br)c1,189*,101*,92*,83*,31,93*,143*,87*,90*
Cc1cc(C)c(CN2CCN(C(=O)Cn3cc(C)c(=O)[nH]c3=O)CC2)c(C)c1,-1,-12,nt,nt,nt,nt,nt,nt,nt
O=C(NCCc1ccccc1)C1CCCN(S(=O)(=O)c2cccc3nsnc23)C1 (stereo unspecified),97*,72*,-25,-30,36,85*,6,91*,15
COc1cccc(/C=N\NC(=O)C2C(=O)NCC2c2ccccc2)c1O (stereo unspecified),3,-10,7,-13,23,nt,nt,nt,nt
C[C@H](CO)N1C[C@H](C)[C@@H](CN(C)C(=O)Nc2ccc3c(c2)OCO3)OCc2cn(nn2)CCCC1=O,0,5,nt,nt,nt,nt,nt,nt,nt
CCN=C1NC(c2ccc(C(F)(F)F)cc2)C(C(=O)OC)=C(C)N1Cc1cccc(C(F)(F)F)c1 (stereo unspecified),46*,45,nt,nt,nt,53*,28*,45,45*
C=CCNCCCCOc1ccc(OCc2ccccc2)cc1,53*,22,-10,-6,7,70*,15*,37,17
COc1cccc(Nc2ncnc3ccc(Br)cc23)c1,1,-40,nt,nt,nt,nt,nt,nt,nt
COc1ccc(NC(=O)CSc2ncc(-c3ccc(F)cc3)n2Cc2ccco2)cc1,5,26,6,-14,33,nt,nt,nt,nt
CC(C)c1c(C(=O)N/N=C2\CCc3ccccc32)nnn1-c1nonc1N,62*,8,-24,-14,12,53*,16*,21,13
O=C(NCc1cccc(Cl)c1)c1ccc(-n2cncn2)c2ccoc12,1,7,nt,nt,nt,nt,nt,nt,nt
COc1ccc(NCc2cc3ccccc3[nH]c2=O)cc1,7,3,-19,-3,68,nt,nt,nt,nt
COc1ccc(OC)c(NC(=O)/C=C/c2ccc(S(=O)(=O)N3CCOCC3)cc2)c1,3,7,nt,nt,nt,nt,nt,nt,nt
COc1cc(CN2CCc3ccccc3C2)cc([N+](=O)[O-])c1O,98*,59*,-12,-12,32,98*,1,77*,-6
Cc1nn(CCCC(=O)NCCc2ccccc2)c(=O)c2nccn12,44*,-34,-19,-11,6,66*,3,6,7
CNS(=O)(=O)c1cccc(C(=O)OCC(=O)Nc2ccc(Cl)cn2)c1,6,2,-14,-10,6,nt,nt,nt,nt
COc1cc(NC(C)CCCN)c2nc(C)ccc2c1Oc1ccc(F)cc1 (stereo unspecified),3,-15,nt,nt,nt,nt,nt,nt,nt
O=C(Nc1ccccc1)c1nnsc1S(=O)c1ccc(Cl)cc1 (stereo unspecified),68*,96*,25,25,33,49*,23*,81*,38*
CCOC(=O)c1cc2c(OC)ccc(OC)c2n1CC(=O)c1ccccc1,-2,-18,-49,-16,7,nt,nt,nt,nt
Cc1cc(C)c2c(=O)n(CC(=O)Nc3cccc(Cl)c3C)sc2n1,103*,86*,3,6,8,96*,72*,89*,75*
Oc1ccccc1C=NCCN1CCN(CCN=Cc2ccccc2O)C1c1ccccc1O (stereo unspecified),0,-14,nt,nt,nt,nt,nt,nt,nt
O=C(N[C@@H]1CC[C@@H](CCNC(=O)C2CCOCC2)O[C@@H]1CO)c1ccncc1,1,13,nt,nt,nt,nt,nt,nt,nt
CCCCCCCCCCOC(=O)Cn1c(COc2ccccc2OC)[n+](C)c2ccccc21,66*,90*,77*,84*,32,79*,91*,94*,100*
NC(c1csc(Nc2ccc(C(F)(F)F)cn2)n1)C1CCCCC1 (stereo unspecified),76*,20,nt,nt,nt,75*,43*,60*,55*
CC1=C(C(=O)N2CCCCCC2)CC(CC(=O)NCCCN(C)C)C(=O)N1Cc1ccc(F)cc1 (stereo unspecified),1,0,nt,nt,nt,nt,nt,nt,nt
SMILES,TAAR1 agonist,TAAR1 antagonist,OX1R antag-1,CHO parental Ca,OX1R antag-2,TAAR1 ag conf,Ga16 ag counter,TAAR1 desens,Ga16 nonsel ant
C[C@H]1COc2cccc(N3CCCC3)c2S(=O)(=O)N1,4,-23,nt,nt,nt,nt,nt,nt,nt
O=C(Nc1ccccc1)Nc1ccc2ncoc2c1,59*,6,3,4,26,88*,9,61*,12
OC1OC2COC(c3ccccc3)OC2C(O)C1O (stereo unspecified),1,-11,nt,nt,nt,nt,nt,nt,nt
CCOc1ccc(/C(C)=N/NC(=O)c2nnn(-c3nonc3N)c2-c2cccs2)cc1,119*,47,2,1,18,117*,88*,38,13
O=C(NCCc1cccc(F)c1)[C@@H]1CSC2c3ccccc3C(=O)N21 (stereo partly specified),54*,14,-12,-35,20,77*,3,43,15
O=C1C(Cl)=C(NCCc2ccccc2)C(=O)N1CCc1ccccc1,43*,66*,0,-16,31,73*,9,83*,32*
Cc1c(CNCCCc2ccccc2)c(C(=O)O)c(C)n1Cc1ccccc1,11,-5,-13,-34,-1,nt,nt,nt,nt
Cc1cccc(Nc2cc(C)c3c(O)cccc3n2)c1C,94*,82*,-23,7,19,96*,22*,92*,17
CC1C(=O)OC2C1CCC1(C)C3(C)C(=O)C=CC213 (stereo unspecified),1,15,nt,nt,nt,nt,nt,nt,nt
Cc1cc(C(=O)CN2C(=O)C(=O)N(C3CCCC3)C2=O)c(C)n1CCc1ccccc1,49*,28,nt,nt,nt,80*,1,55*,15
Cc1cc(NC(=O)OC(C)(C)C)c(-n2nnnc2C(C(=O)c2ccccc2)N2CCOCC2)cc1C (stereo unspecified),-3,-19,nt,nt,nt,nt,nt,nt,nt
CC(/C=N/NC(=O)c1nnn(-c2nonc2N)c1C(C)C)=C\c1ccccc1,8,15,-16,-18,34,nt,nt,nt,nt
COC(=O)[C@]12C[C@H](CC(=O)NCc3cccc4ccccc34)C(=O)N(Cc3ccccc3)C1=C[C@H](C(C)C)O[C@@H]2C1CC1,7,-51,nt,nt,nt,nt,nt,nt,nt
